Drawing on ChEMBL document CHEMBL4020839, “Class I HDAC Inhibitors Display Different Antitumor Mechanism in Leukemia and Prostatic Cancer Cells Depending on Their p53 Status” (J Med Chem, 2018), this text covers Activity, IC50 and EC50 for six compounds.

Assay [1] relates to MV4-11. Nature of the assay: Downregulation of HDAC6 protein expression in human MV4-11 cells at 5 uM after 24 hrs by Western blot analysis. It is filed as functional, cell-based. In short, it runs like this:
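MV4-11 cells treated 24 h at 0.25, 0.5, 1 and 2 μM, with 5 μM SAHA as reference. RIPA lysates normalized by BCA, run on 4–12% Bis-Tris gels, probed with primary antibodies at 1/1000 overnight at 4 °C. HDAC6 and acetylated histones/tubulin detected; actin as loading control. Representative of n = 2.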

The next assay has as its target Histone deacetylase 2 (Homo sapiens, UniProt Q92769). Kind of assay: Inhibition of full length recombinant human C-terminal FLAG/His-tagged HDAC2 expressed in baculovirus expression system using Boc-Lys(acetyl)-AMC as substrate preincubated for 1 hr followed by substrate addition measured after 2 hrs by fluorescence assay. In short, it runs like this: (§1)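 Recombinant HDAC incubated with serial compound dilutions at 30 °C for 1 h. Reaction run 2 h at 30 °C, stopped with developer containing trypsin and TSA. Fluorescence read after 30 min at 360/460 nm. Inhibition relative to control wells; IC50 from variable-slope fit.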

The target of assay [2] is Histone deacetylase 3/Nuclear receptor corepressor 2 (HDAC3/NCoR2) (Homo sapiens, UniProt O15379). Kind of assay: Inhibition of full length recombinant human C-terminal His-tagged HDAC3/N-terminal GST-tagged NCOR2 co-expressed in baculovirus expression system using Boc-Lys(acetyl)-AMC as substrate preincubated for 1 hr followed by substrate addition measured after 2 hrs by fluorescence assay. In short, it runs like this: as §1
Histone deacetylase 3/Nuclear receptor corepressor 2 (HDAC3/NCoR2), sequence (O15379 whole entry): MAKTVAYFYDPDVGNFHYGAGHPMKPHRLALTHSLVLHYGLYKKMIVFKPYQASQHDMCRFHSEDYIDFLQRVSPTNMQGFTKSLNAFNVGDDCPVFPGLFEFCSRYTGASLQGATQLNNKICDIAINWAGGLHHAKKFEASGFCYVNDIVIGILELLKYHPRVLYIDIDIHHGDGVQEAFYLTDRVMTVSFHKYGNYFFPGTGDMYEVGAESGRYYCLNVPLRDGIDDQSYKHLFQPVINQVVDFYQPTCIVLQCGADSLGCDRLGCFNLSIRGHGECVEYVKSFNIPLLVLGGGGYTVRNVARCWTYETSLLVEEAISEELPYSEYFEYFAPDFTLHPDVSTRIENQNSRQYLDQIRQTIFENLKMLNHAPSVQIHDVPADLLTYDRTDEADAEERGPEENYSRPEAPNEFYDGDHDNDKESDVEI
Histone deacetylase 3/Nuclear receptor corepressor 2 (HDAC3/NCoR2), sequence (Q9Y618 whole entry, further chain): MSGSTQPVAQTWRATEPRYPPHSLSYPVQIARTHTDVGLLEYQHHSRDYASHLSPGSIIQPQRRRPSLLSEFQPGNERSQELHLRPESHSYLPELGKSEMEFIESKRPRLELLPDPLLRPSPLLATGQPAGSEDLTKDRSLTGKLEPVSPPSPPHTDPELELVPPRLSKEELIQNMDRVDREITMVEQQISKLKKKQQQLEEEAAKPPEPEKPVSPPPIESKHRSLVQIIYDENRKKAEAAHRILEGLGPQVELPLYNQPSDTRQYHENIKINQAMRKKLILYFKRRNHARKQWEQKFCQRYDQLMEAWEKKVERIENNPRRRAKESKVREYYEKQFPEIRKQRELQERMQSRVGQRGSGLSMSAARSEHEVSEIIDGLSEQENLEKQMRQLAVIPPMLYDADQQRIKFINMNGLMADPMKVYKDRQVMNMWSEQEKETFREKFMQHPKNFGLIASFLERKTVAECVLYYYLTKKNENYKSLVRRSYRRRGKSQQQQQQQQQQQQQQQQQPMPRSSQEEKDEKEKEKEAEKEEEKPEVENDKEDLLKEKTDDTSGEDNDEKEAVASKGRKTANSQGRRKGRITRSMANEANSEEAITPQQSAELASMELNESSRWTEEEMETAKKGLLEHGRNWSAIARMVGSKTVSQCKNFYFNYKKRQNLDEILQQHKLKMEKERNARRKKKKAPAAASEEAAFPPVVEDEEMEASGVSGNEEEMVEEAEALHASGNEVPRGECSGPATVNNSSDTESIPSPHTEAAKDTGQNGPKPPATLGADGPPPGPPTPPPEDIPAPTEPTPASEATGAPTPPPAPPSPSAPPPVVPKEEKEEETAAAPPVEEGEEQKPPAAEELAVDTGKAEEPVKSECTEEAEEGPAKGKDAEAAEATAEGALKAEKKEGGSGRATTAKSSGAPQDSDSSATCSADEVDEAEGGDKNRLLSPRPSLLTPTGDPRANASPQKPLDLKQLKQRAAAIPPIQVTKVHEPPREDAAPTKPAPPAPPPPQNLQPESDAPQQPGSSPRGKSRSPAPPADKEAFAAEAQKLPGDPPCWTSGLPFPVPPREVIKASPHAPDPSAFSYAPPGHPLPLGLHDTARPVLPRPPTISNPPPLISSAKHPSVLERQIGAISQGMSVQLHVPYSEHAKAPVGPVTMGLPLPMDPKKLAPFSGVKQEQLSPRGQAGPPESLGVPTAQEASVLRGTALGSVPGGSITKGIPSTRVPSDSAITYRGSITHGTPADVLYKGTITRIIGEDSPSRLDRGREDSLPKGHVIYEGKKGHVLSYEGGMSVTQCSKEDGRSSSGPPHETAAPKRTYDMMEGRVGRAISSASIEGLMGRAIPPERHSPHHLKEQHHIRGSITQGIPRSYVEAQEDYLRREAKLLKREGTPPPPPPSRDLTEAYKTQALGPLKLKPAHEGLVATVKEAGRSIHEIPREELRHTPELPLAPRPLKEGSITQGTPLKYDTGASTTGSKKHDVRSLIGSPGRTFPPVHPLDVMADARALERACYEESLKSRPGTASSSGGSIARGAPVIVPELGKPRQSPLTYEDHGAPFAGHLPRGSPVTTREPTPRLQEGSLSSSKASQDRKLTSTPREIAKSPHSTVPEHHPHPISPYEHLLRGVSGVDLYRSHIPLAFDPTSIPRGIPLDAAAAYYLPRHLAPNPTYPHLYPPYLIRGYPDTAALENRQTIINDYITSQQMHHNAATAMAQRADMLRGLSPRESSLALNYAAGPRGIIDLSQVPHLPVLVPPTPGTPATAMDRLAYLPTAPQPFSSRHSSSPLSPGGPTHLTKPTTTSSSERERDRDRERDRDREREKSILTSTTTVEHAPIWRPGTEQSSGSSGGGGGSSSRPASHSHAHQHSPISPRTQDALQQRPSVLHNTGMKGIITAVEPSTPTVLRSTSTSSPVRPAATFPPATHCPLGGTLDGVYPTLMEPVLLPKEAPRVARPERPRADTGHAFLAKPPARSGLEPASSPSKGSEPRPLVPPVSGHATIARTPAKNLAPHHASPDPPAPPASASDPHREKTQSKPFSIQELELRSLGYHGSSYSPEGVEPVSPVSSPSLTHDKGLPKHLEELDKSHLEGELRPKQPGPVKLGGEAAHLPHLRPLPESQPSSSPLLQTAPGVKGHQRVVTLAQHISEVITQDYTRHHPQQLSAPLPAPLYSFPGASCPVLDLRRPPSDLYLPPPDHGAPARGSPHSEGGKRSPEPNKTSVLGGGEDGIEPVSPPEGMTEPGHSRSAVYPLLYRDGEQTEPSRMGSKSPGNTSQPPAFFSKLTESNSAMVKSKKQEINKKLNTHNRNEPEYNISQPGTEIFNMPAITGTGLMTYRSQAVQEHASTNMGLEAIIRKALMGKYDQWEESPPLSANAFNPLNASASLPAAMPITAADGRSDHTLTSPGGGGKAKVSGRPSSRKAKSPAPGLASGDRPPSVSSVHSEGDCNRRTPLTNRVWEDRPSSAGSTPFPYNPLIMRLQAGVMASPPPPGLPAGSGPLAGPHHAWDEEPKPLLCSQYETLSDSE

The target of a further assay is Histone deacetylase 1 (Homo sapiens, UniProt Q13547). Nature of the assay: Inhibition of full length recombinant human C-terminal FLAG/His-tagged HDAC1 expressed in baculovirus expression system using Boc-Lys(acetyl)-AMC as substrate preincubated for 1 hr followed by substrate addition measured after 2 hrs by fluorescence assay. In short, it runs like this:
as §1

In assay [3] the target is T1, Protein deacetylase HDAC6 (Homo sapiens, UniProt Q9UBN7).
T1 sequence (Q9UBN7 whole entry): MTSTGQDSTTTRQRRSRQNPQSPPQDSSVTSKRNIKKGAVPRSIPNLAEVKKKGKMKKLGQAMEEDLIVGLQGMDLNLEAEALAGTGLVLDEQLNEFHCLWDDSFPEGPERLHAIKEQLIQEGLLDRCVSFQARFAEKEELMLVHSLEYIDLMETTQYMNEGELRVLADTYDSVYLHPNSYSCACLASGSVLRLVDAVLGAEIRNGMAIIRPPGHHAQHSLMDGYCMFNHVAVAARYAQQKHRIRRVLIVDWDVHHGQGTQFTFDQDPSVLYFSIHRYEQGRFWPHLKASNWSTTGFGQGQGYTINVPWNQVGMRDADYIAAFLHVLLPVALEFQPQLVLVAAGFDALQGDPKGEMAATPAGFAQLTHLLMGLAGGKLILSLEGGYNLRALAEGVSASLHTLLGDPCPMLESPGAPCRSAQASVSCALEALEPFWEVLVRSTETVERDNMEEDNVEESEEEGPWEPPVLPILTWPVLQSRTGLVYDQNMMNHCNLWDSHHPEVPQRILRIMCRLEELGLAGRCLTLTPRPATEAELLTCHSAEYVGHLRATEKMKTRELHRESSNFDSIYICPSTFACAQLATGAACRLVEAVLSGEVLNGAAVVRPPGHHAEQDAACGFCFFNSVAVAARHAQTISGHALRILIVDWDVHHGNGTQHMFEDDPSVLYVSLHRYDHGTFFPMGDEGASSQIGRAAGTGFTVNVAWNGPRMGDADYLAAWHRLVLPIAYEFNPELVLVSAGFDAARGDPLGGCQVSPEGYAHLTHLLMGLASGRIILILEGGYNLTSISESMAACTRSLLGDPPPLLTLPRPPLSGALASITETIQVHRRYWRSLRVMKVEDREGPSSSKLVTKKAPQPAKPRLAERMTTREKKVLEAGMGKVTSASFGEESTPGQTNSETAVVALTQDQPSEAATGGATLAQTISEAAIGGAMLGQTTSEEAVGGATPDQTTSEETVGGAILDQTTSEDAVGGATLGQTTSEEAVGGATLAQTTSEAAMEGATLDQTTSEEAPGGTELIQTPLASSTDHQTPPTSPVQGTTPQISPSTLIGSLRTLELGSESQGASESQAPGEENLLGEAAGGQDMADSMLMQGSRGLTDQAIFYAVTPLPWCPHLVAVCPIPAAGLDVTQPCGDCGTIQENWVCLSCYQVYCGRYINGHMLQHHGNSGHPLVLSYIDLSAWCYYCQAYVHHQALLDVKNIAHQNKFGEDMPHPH
Nature of the assay: Inhibition of HDAC6 (unknown origin) using Boc-Lys(acetyl)-AMC as substrate preincubated for 1 hr followed by substrate addition measured after 2 hrs by fluorescence assay. In short, it runs like this:
as §1

In assay [4] the test system is MV4-11. Kind of assay: Antiproliferative activity against human MV4-11 cells after 48 hrs by CellTiter-Blue assay. It is filed as functional, cell-based. The note with it: MV4-11, 48 h. (In general: Alamar Blue is a resazurin reagent that responds to reducing activity.)

Structures are written as SMILES. The source made the active and inactive calls. The rule behind the calls is not given here. Some results are limits rather than exact numbers.

Histone deacetylase 1, sequence (Q13547 whole entry): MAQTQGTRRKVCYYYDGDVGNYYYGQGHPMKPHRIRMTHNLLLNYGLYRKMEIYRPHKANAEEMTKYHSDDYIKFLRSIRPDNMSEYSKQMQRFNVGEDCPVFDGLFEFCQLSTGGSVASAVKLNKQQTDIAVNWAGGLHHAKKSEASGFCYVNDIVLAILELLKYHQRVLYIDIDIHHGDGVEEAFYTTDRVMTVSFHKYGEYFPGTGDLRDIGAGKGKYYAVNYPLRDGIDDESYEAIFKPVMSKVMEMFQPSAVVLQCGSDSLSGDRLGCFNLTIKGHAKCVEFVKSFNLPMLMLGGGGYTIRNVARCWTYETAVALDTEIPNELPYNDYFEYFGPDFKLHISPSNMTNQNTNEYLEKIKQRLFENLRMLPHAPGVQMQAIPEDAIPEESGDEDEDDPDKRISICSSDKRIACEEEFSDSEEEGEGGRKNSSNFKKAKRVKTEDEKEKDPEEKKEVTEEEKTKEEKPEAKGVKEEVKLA
Histone deacetylase 2, sequence (Q92769 whole entry): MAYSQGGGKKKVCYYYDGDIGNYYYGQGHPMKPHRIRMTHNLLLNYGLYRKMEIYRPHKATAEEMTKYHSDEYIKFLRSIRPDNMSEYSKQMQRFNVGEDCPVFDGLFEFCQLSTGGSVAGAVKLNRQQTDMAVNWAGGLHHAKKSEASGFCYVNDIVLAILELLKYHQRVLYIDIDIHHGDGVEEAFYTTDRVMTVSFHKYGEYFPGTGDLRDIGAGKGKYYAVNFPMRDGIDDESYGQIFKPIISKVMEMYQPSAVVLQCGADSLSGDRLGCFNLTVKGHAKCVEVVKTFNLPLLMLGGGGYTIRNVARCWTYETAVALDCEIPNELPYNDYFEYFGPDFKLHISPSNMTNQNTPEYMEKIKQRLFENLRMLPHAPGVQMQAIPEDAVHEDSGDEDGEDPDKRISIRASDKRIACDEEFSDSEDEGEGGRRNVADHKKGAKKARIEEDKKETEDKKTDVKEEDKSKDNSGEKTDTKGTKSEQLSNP

`O=C(CCCCCCC(=O)Nc1ccccc1)NO`: the result with MV4-11 [1] was Active.

Consider `CCCNNC(=O)CCCCCNC(=O)[C@H](Cc1c[nH]c2ccccc12)NC(=O)c1ccc(OC)cc1`, for which the IC50 at Histone deacetylase 2 is 209 nM; in assay [2], 12.4 nM; at Histone deacetylase 1, 80.2 nM; in assay [3], greater than 100000 nM.

With `COc1ccc(C(=O)N[C@@H](Cc2c[nH]c3ccccc23)C(=O)NCc2ccc(C(=O)NNC3CCCC3)cc2)cc1`, the IC50 is greater than 5000 nM on Histone deacetylase 2, greater than 5000 nM in assay [2], greater than 5000 nM at Histone deacetylase 1 and greater than 100000 nM in assay [3]. In addition, the EC50 in the assay with MV4-11 [4] was greater than 20000 nM.

As to `CCCCNNC(=O)c1ccc(CNC(=O)[C@H](Cc2c[nH]c3ccccc23)NC(=O)c2ccc(OC)cc2)cc1`, the IC50 at Histone deacetylase 2 is 193 nM; in assay [2], 16.5 nM; at Histone deacetylase 1 it was 53.7 nM; in assay [3], greater than 100000 nM.

For the compound `CCCNNC(=O)CCCCCCNC(=O)[C@H](Cc1c[nH]c2ccccc12)NC(=O)c1ccc(OC)cc1`, the IC50 on Histone deacetylase 2 was 191 nM; in assay [2], 5.2 nM; at Histone deacetylase 1, 91.6 nM; in assay [3] it was greater than 100000 nM.

For the compound `COc1ccc(C(=O)N[C@@H](Cc2c[nH]c3ccccc23)C(=O)NCc2ccc(C(=O)NNc3ccccc3)cc2)cc1`, the IC50 at Histone deacetylase 2 was greater than 5000 nM; in assay [2] it was greater than 5000 nM; at Histone deacetylase 1 it was greater than 5000 nM; in assay [3] it was greater than 100000 nM. Moreover, in the assay with MV4-11 [4], the EC50 is greater than 20000 nM.

Usually IC50 stands for the concentration at which inhibition is half-maximal. By EC50 is commonly meant the concentration needed to bring the measured effect to its halfway point.
